Hits are enriched below; roughly 4.9% of the tested compounds scored in any of these assays.
STAT1 blocker: reduces IFN-gamma driven STAT1 reporter signal | NIH 3T3 STAT1-luciferase reporter, luminescence | inhibition, % at 5.5 µM | 200,000 tested, 0.35% active | AID 920;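 active = inhibition above a set limit, the mean inhibition across all tested compounds plus 3 SD, cut at about 34% in these data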
STAT3 activator: increases IL-6 driven STAT3 reporter signal; U3A cells, IL-6 STAT3-luciferase reporter, luminescence; 100% = signal with IL-6 EC80 alone; activation (% of control), % at 5.6 µM; 190,000 tested, 0.91% active; AID 871;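 active = activation above the screen-wide mean of compound activation plus 3 SD, cut at about 130% in these data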
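System – human U3A cells carrying STAT3-luciferase construct · Probe or stimulus – Interleukin-6, 33 ng/mL · Schedule – compound 1 h, then IL-6 6 h at 37 °C · Signal – luminescence from STAT3-driven luciferase reporter · Evaluation – percent of IL-6-only median luminescence · Benchmarks – IL-6-only high control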
STAT3 inh: STAT3 signaling inhibition. inhibition, % at 5.5 µM. 190,000 tested, 0.89% active. U3A cells, IL-6 STAT3-luciferase reporter, luminescence; host cell line lacks STAT1;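 active = inhibition above the mean inhibition across all screened compounds plus 3 SD, cut at about 44% in these data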
STAT1 act: activators of IFN-gamma induced STAT1 signaling | NIH 3T3 STAT1-luciferase reporter, luminescence; 100% = IFN-gamma alone, no compound | activation (% of control), % at 5.5 µM | 200,000 tested, 2.6% active | AID 932;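 active = activation above the screen-wide mean activation plus 3 SD, cut at about 130% in these data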
NF-kB expr up: raises NF-kB expression in human neuronal cells | 190,000 tested, 1.6% active | AID 1239 | NF-kB reporter expression; active compounds read high | fold change at 12.5 µM; in the data active = fold change above about 3.3
APP 5'UTR act: APP 5'UTR luciferase reporter activation; activation, % at 2 µM; SH-SY5Y APP 5'UTR luciferase reporter, luminescence; zero percent = DMSO vehicle wells; 190,000 tested, 1% active; AID 1276;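 active = activation above a set limit, based on mean plus 3 SD of controls, cut at about 140% in these data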
Of the large screens only hits and unclear results are named; the others gave an inactive call.

O=c1oc2ccccc2cc1-c1nc(-c2ccccc2)no1	STAT1 act 145, NF-kB expr up 4.1
CCc1cc2c(N3CCN(c4ccccc4)CC3)ncnc2s1	STAT3 inh 46
CCCOc1ccc(C(=O)Nn2c(C)nc3ccccc3c2=O)cc1	none
CC(COc1ccccc1)N1CCC(CO)(Cc2ccccc2)CC1 (configuration not stated)	NF-kB expr up 4.39
CC(=O)N(c1nc(CCl)cs1)c1cccc(C)c1C	none
COCCn1c(=NC(=O)c2ccc(S(=O)(=O)N3CCc4ccccc4C3)cc2)sc2cc(S(N)(=O)=O)ccc21	STAT3 activator 135.2
O=[N+]([O-])c1ccc2oc(-c3ccccc3)nc2c1	STAT1 act 145.3, NF-kB expr up 4.22
O=C1c2ccccc2C(=O)N1/N=C/c1ccc(O)c(O)c1	none
Cc1ccc(Nc2nnc(SCc3nc4ccccc4c(=O)[nH]3)s2)cc1	none
CN(C)C(=O)c1sccc1Oc1ccc(F)cc1[N+](=O)[O-]	none
O=Cc1c(Sc2ccccc2)nc2ccccn2c1=O	NF-kB expr up 4.21
CCN1CCN(c2ccc(NC(=O)c3cccc(F)c3)cc2Cl)CC1	STAT1 act 136
Clc1ccc(-c2csc(Nc3ccccc3)[n+]2Cc2ccco2)c(Cl)c1	STAT1 act 140
Cc1ccc2[nH]c3c(N4CCc5ccccc5C4)ncnc3c2c1	STAT3 inh 73
CCC1(C)CC2(CCCN(CCC(=O)c3ccccc3)C2)CCO1 (configuration not stated)	none
O=C(Nc1nnc(-c2ccccc2Cl)o1)c1ccco1	none
CCC(=O)N1CCN(c2ccc(NC(=O)c3ccc([N+](=O)[O-])o3)cc2)CC1	STAT1 act 129
COc1cc(C)ccc1OCCCOc1ccccc1Cl	STAT1 act 144
Cc1cc(NC(=O)Cc2ccccc2)ccc1NC(=O)c1cccs1	none
CCc1ccc2nc(NC(=O)CCCc3cccs3)sc2c1	none (no result: APP 5'UTR act)
O=C(CSc1ccc(-c2ccccn2)nn1)NCc1ccc(F)cc1	none
Clc1cc(Cl)c2nc(N3CCCCC3)sc2c1	NF-kB expr up 3.3
CCOc1ccccc1NC(=O)C(=O)N/N=C/c1cc(Br)ccc1O	none
O=C(Nc1ccc2sccc2c1)c1cccc(N2C(=O)CCC2=O)c1	STAT1 act 140
Cc1cc(NC(=O)/C=C/c2ccccc2)no1	STAT1 act 130
COc1ccc(-c2cc(C(F)(F)F)nc(S(C)(=O)=O)n2)cc1	none
CCN=C1S/C(=C\c2ccc(-c3cccc(C(=O)O)c3)o2)C(=O)N1CC	APP 5'UTR act 185
COc1ccccc1NS(=O)(=O)c1cccc(NC(=O)c2cc3ccccc3oc2=O)c1	STAT1 act 140
Cc1nc2cc(C(=O)O)ccc2s1	STAT1 act 142.7
CN(CC(=O)NC1CCCc2ccccc21)S(=O)(=O)c1cccs1 (configuration not stated)	none
Cc1ccc(-c2nnn3c2nc(NCCc2ccc(S(N)(=O)=O)cc2)c2ccccc23)cc1	none
COc1ccc(NC(=S)c2ccncc2)cc1	none
Cc1ccc2sc(-c3ccc(NC(=O)c4cc(-n5cnnc5)ccc4Cl)cc3)nc2c1	STAT1 act 149, APP 5'UTR act 156
CCCN=Cc1ccc(O)cc1	none
Nc1ccc(Cl)c(-c2nc3ncccc3o2)c1	none
Cc1ccc(NC(=O)Nc2ccc3c(c2)nc(C)n3C)cc1	STAT1 act 132, NF-kB expr up 6.5
C=CCn1c(C)cc(C(=O)COC(=O)c2ccc3c(c2)NC(=O)CS3)c1C	none
CC1CCC/C(=N\Nc2ccc(Cl)c(C(=O)O)c2)C1 (configuration not stated)	APP 5'UTR act 217
C/C(=N\NC(=O)C(N)=O)c1ccc(NC(=O)c2cccs2)cc1	STAT1 act 137.2
COC(=O)c1ccc(Cn2cnc3c(cnn3-c3ccc(F)cc3)c2=O)o1	none
CC(=O)c1c(C)[nH]c(C(=O)Nc2ccc3c(c2)OCCO3)c1C	STAT1 act 138, NF-kB expr up 5.5, APP 5'UTR act 193
O=C(NC1CCCCCC1)c1cccc(N2CCCC2=O)c1	STAT1 act 129.7
COc1ccc(CNC(=O)CCSCc2cccc(Cl)c2)c(OC)c1	none
O=c1oc2ccccc2cc1-c1nc2ccccc2o1	NF-kB expr up 4.4, APP 5'UTR act 152
COc1cccc(-c2nc(-c3ccccn3)no2)c1OC	STAT1 act 136
COc1cc(NC(=O)c2ccccc2Cl)ccc1NC(=O)c1ccco1	STAT1 act 146
O=C(Nc1ccc([N+](=O)[O-])cc1)Nc1ccc(N2CCOCC2)c2nonc12	none
COC(=O)c1ccccc1NC(=O)C1CC(c2ccccc2O)=NO1 (configuration not stated)	none
O=C(Nc1ccc2c(c1)OCO2)c1cnn2cccnc12	STAT1 act 130
Cc1cc(-c2ccccc2)oc(=O)c1NC(=O)c1ccccc1	none
COc1cc(NC(=O)C(C)C)ccc1NC(=O)c1ccco1	STAT1 act 134.5
O=C(COC(=O)CNC(=O)c1ccccc1F)Nc1cccnc1Cl	none
CCCC(=O)N1CCN(c2ccc(NC(=O)c3ccc([N+](=O)[O-])o3)cc2)CC1	STAT1 act 148 (no result: NF-kB expr up)
N#Cc1c(NCCO)nc(NCc2ccccc2)c2c1CCN(Cc1ccccc1)C2	NF-kB expr up 5.8
Cc1ccc(C)c(C(C)NC(=O)c2ccc(Br)o2)c1 (configuration not stated)	none
CC1CCCN(C(=O)c2cc3c(-c4ccc(Cl)cc4)nn(C)c3s2)C1 (configuration not stated)	none
CCOC(=O)N1CCC(N2Cc3cccc(C(=O)Nc4cccc(F)c4)c3C2=O)CC1	none
c1ccc(CSc2ncn(-c3ccccc3)n2)cc1	STAT1 act 144, NF-kB expr up 4.3
COc1cc(C(=O)Nc2ccc3c(c2)OCCO3)ccc1OC(C)C	none
CCOC(=O)C1=C(c2ccccc2)O/C(=C(/C#N)C(F)(F)F)S1	NF-kB expr up 8.6
CC(C)c1cc(C(=O)Nc2cc(Cl)ccc2O)no1	NF-kB expr up 8.61, APP 5'UTR act 138.6
Cc1cc(C)n(-c2nnc3n2N=C(c2ccccc2)CS3)n1	none
Cc1ccc(-c2nc(C=Nc3ccccc3)c(O)o2)cc1	none
Cc1ccc2cccc(NC(=S)NC(=O)c3ccn(C)n3)c2n1	none
COc1ccc(CNC(=O)COc2ccc(C)nc2[N+](=O)[O-])cc1	none
CCCCCCNC(=O)CCCCCNS(=O)(=O)c1ccc(Br)cc1	none
Cc1ccc(NC(=O)CSc2nnc3ccccn23)cc1S(=O)(=O)N1CCOCC1	none
Cc1snc2sc(C(=O)c3ccc(Br)cc3)c(N)c12	STAT1 act 135
Nc1ccc2oc(-c3ccc4nc[nH]c4c3)nc2c1	STAT1 act 132

Assay outcomes from PubChem.
